Measurements of several laboratories.
Each line is one published result; the experiments were not run side by side.

| Compound | host | sample | route | dose | notes | AUC(0-t) |
| --- | --- | --- | --- | --- | --- | --- |
| C[C@H]1[C@@H](O)O[C@@H]2O[C@@]3(C)CC[C@H]4[C@H](C)CC[C@@H]1[C@@]24OO3 | female SCID mouse | plasma | oral | 120 mg/kg |  | 1870 ng·h/mL |
| CN1CCN(C(=O)c2cc3c(Nc4ccc(OC(F)(F)F)cc4)ncnc3s2)CC1 | male BALB/c mouse | plasma | oral | 20 mg/kg |  | 2410 ng·h/mL |
| CN1CCN(CC2CCN(c3cncc4[nH]c(-c5cc(F)cc(F)c5)nc34)CC2)CC1 | mouse | blood | intravenous | 2 mg/kg |  | 0.967 µM·h |
| COc1nc(-c2cc(C)c(N[C@@H](C)c3cc(F)cc(F)c3)nn2)ccc1-n1cnc(C)c1 | male CD-1 mouse | plasma | intravenous | 1 mg/kg | single dose | 1940 ng·h/mL |
| Cc1nc(-c2cnc(NC(C)C)n(C)c2=O)ccc1Oc1ccnc(-c2cnn(C)c2)c1 | female mouse | plasma | oral | 30 mg/kg | single dose | 179000 ng·h/mL |
| CN1CCN(CC2CCN(c3nccc4[nH]c(-c5cc(F)cc(F)c5)nc34)CC2)CC1 | mouse | blood | intravenous | 2 mg/kg |  | 2.42 µM·h |
| CS(=O)(=O)CCNCc1ccc(-c2ccc3ncnc(Nc4ccc(OCc5cccc(F)c5)c(Cl)c4)c3c2)o1 | nude mouse | plasma | oral | 200 mg/kg | single dose | 234000 ng·h/mL |
| C=CC(=O)N1CC2CC(n3nc(-c4ccc(C(=O)Nc5ccccn5)cc4)c4c(N)ncnc43)CC2C1 (stereo not shown) | SCID mouse | plasma | oral | 3 mg/kg |  | 588 ng·h/mL |
| CCOC(=O)c1sc(Nc2ncccn2)nc1-c1ccccn1 | male CD-1 mouse | plasma | oral | 10 mg/kg |  | 195 ng·h/mL |
| CC[C@H](C)[C@@H]1NC(=O)[C@@](C)(NC(=O)[C@H](CCCNC(=N)N)NC(=O)[C@H](CC(C)C)NC(=O)[C@@H](NC(=O)[C@H](CCC(N)=O)NC(=O)[C@H](CC(C)C)NC(C)=O)[C@@H](C)O)CCCC=CCCC[C@@](C)(C(=O)N[C@@H](CC(C)C)C(=O)N[C@@H](Cc2ccc3ccccc3c2)C(N)=O)NC(=O)[C@H](CCCNC(=N)N)NC(=O)[C@H](CCC(N)=O)NC1=O | male BALB/c mouse | plasma | intravenous | 15 mg/kg |  | 260000 ng·h/mL |
| COc1ccc2nccc(N3CCc4c(cc(Cn5ccnc5)cc4-c4cn(C)nc4C(F)(F)F)C3=O)c2c1 | male CD-1 mouse | plasma | oral | 50 mg/kg |  | 33800 ng·h/mL |
| CC(C)(C)c1cc(NC(=O)Nc2ccc(Oc3ccnc4[nH]c(=O)cnc34)cc2F)n(-c2ccccc2)n1 | BALB/c mouse | plasma | intravenous | 2 mg/kg |  | 154 µM·h |
| NC(=O)c1cc(Oc2ccc(NC(=O)Nc3ccc(Cl)c(C(F)(F)F)c3)c(F)c2)cc[n+]1[O-] | mouse | plasma | oral | 10 mg/kg | single dose | 65 ng·h/mL |
| CCc1cc(OC)c2nccc(N3CCc4c(cc(Cn5ccnc5)cc4-c4cn(C)nc4C(F)(F)F)C3=O)c2c1 | male CD-1 mouse | plasma | intravenous | 3 mg/kg |  | 3330 ng·h/mL |
| Cn1ccnc1N1CCN(CC2CCN(c3nccc4[nH]c(-c5cc(F)cc(F)c5)nc34)CC2)CC1 | mouse | blood | intravenous | 2 mg/kg |  | 7.88 µM·h |
| Cc1ccc2cncc(N3CCc4c(cc(Cn5ccnc5)cc4-c4cn(C)nc4C(F)(F)F)C3=O)c2c1 | male CD-1 mouse | plasma | intravenous | 3 mg/kg |  | 3840 ng·h/mL |
| COc1ccc(C(O)COc2ccc(-c3csc(-c4ccc(OCC(O)c5ccc(OC)c(OC)c5)cc4)n3)cc2)cc1OC (stereo not shown) | C57BL/6 mouse | plasma | oral | 10 mg/kg |  | 10000 ng·h/mL |
| CCc1cc(C(=O)NC)c2nccc(N3CCc4c(cc(Cn5ccnc5)cc4-c4cn(C)nc4C(F)(F)F)C3=O)c2c1 | male CD-1 mouse | plasma | oral | 50 mg/kg |  | 122000 ng·h/mL |
| C[C@H](NC(=O)C(C)(C)Oc1ccc(C(F)(F)F)cn1)[C@@H](Cc1ccc(Cl)cc1)c1cccc(C#N)c1 | mouse | plasma | oral | 6 µmol/kg | single dose | 5.3 µM·h |
